Key:
HCT-116 [1] = assay: Induction of apoptosis in human HCT116 cells assessed as viable cells at 0.2 uM after 24 hrs by annexin V/propidium iodide staining-based flow cytometry (reference value: 92%); type: functional; details: HCT-116, 24 h, read-out: Activity
HCT-116 [2] = assay: Cell cycle arrest in human HCT116 cells assessed as accumulation at G2/M phase at 0.2 uM after 24 hrs by flow cytometry (reference value: 20.36%); type: functional
HCT-116 [3] = assay: Cell cycle arrest in human HCT116 cells assessed as accumulation at G2/M phase at 0.5 uM after 24 hrs by flow cytometry (reference value: 20.36%); type: functional
HCT-116 [4] = assay: Antiproliferative activity against human HCT116 cells after 48 hrs by MTT assay; type: functional, cell-based; details: HCT-116, 48 h
In short: (§1)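 HCT116, HepG2, SMMC-7721, SK-OV-3 and A2780s grown in DMEM; A549 and MCF-7 in RPMI-1640; all with 10% FBS and penicillin/streptomycin at 37 °C, 5% CO2. Log-phase cells at 40,000-50,000 cells/mL treated with graded concentrations for 48 h. MTT 3 h, DMSO solubilization, A570. IC50 from percent growth versus untreated control; mean ± SEM of ≥3 independent dose-response experiments.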

HCT-116 [5] = assay: Antitumor activity against human HCT116 cells xenografted in Balb/c athymic nude mouse assessed as tumor growth inhibition at 50 mg/kg, ip administered daily after 42 days; type: functional; details: HCT-116, ip, 1008 h, read-out: TGI
In short: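 Female Balb/C athymic nude mice, 5-6 weeks old, implanted s.c. in the right flank with HCT116 cells in 100 µL HBSS. Tumor volume (π/6 × L × W²) and body weight measured every 2 days. Inhibition = (1 − treated/control tumor weight) × 100%.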

HUVEC = assay: Antimigratory activity against HUVEC after 24 hrs by phase contrast microscopy; type: functional, cell-based; details: Homo sapiens
In short: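 HUVEC monolayers grown overnight in 6-well plates, scratched with pipet tips, washed twice with PBS, then given fresh EBM2 with vehicle or compound. Imaged by phase contrast at 0 and 24 h (100×). Migrated cells counted manually in 3 separate fields; mean ± SD from three fields.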

HCT-116 [6] = assay: Cell cycle arrest in human HCT116 cells assessed as accumulation at G2/M phase at 1 uM after 24 hrs by flow cytometry (reference value: 20.36%); type: functional
Mus musculus = assay: Toxicity in Balb/c athymic nude mouse xenografted with human HCT116 cells assessed as change in feeding and animal behavior at 20 to 50 mg/kg, ip administered daily; type: organism-based, HCT-116; details: in vivo
HepG2 [7] = assay: Induction of apoptosis in human HepG2 cells assessed as necrotic cells at 0.5 uM after 24 hrs by annexin V/propidium iodide staining-based flow cytometry (reference value: 1.59%); type: functional
A549 = assay: Antiproliferative activity against human taxol-resistant A549 cells after 48 hrs by MTT assay; type: functional, cell-based; details: A549, 48 h
In short: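 MCF-7/ADR (doxorubicin-resistant) and A549/T (taxol-resistant) cells in RPMI-1640 with 10% FBS and penicillin/streptomycin. Log-phase cells at 40,000-50,000 cells/mL exposed to graded concentrations for 48 h. MTT 3 h, DMSO solubilization, absorbance 570 nm. IC50 from percent growth versus untreated control; mean ± SEM of ≥3 independent experiments.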

HepG2 [8] = assay: Induction of apoptosis in human HepG2 cells assessed as necrotic cells at 0.2 uM after 48 hrs by annexin V/propidium iodide staining-based flow cytometry (reference value: 1.59%); type: functional
HCT-116 [9] = assay: Induction of apoptosis in human HCT116 cells assessed as necrotic cells at 1 uM after 24 hrs by annexin V/propidium iodide staining-based flow cytometry (reference value: 3.49%); type: functional
HepG2 [10] = assay: Induction of apoptosis in human HepG2 cells assessed as late apoptotic cells at 0.2 uM after 24 hrs by annexin V/propidium iodide staining-based flow cytometry (reference value: 3.74%); type: functional
HCT-116 [11] = assay: Induction of apoptosis in human HCT116 cells assessed as necrotic cells at 1 uM after 48 hrs by annexin V/propidium iodide staining-based flow cytometry (reference value: 3.49%); type: functional
HepG2 [12] = assay: Cell cycle arrest in human HepG2 cells assessed as accumulation at S phase at 0.2 uM after 24 hrs by flow cytometry (reference value: 23.97%); type: functional
MCF7 [13] = assay: Antiproliferative activity against human MCF7 cells after 48 hrs by MTT assay; type: functional, cell-based; details: MCF7, 48 h; in short: as §1
HepG2 [14] = assay: Induction of apoptosis in human HepG2 cells assessed as early apoptotic cells at 0.2 uM after 48 hrs by annexin V/propidium iodide staining-based flow cytometry (reference value: 0.87%); type: functional
HCT-116 [15] = assay: Induction of apoptosis in human HCT116 cells assessed as viable cells at 1 uM after 48 hrs by annexin V/propidium iodide staining-based flow cytometry (reference value: 92%); type: functional; details: HCT-116, 48 h, read-out: Activity
HCT-116 [16] = assay: Induction of apoptosis in human HCT116 cells assessed as early apoptotic cells at 0.2 uM after 24 hrs by annexin V/propidium iodide staining-based flow cytometry (reference value: 2.83%); type: functional
In short: (§2)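 HCT116 cells treated with compound or DMSO for 24 or 48 h, trypsinized, washed twice in PBS and dual-stained with annexin-V and PI. Analysed by flow cytometry: early apoptotic cells scored as annexin-V+/PI−, late apoptotic cells as annexin-V+/PI+.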

HCT-116 [17] = assay: Induction of apoptosis in human HCT116 cells assessed as necrotic cells at 0.5 uM after 24 hrs by annexin V/propidium iodide staining-based flow cytometry (reference value: 3.49%); type: functional
HepG2 [18] = assay: Induction of apoptosis in human HepG2 cells assessed as necrotic cells at 1 uM after 48 hrs by annexin V/propidium iodide staining-based flow cytometry (reference value: 1.59%); type: functional
MCF7 [19] = assay: Resistance ratio, ratio of IC50 for human doxorubicin-resistant MCF7 cells to IC50 for human MCF7 cells; type: functional
In short: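 MTT assay: log-phase cells at 40,000-50,000 cells/mL in RPMI-1640 with 10% FBS, exposed to graded concentrations for 48 h, then MTT 3 h, DMSO solubilization, absorbance at 570 nm. IC50 from growth versus untreated control, at least three independent experiments. Ratio = resistant-line IC50 / parental-line IC50.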

HCT-116 [20] = assay: Induction of apoptosis in human HCT116 cells assessed as late apoptotic cells at 0.2 uM after 48 hrs by annexin V/propidium iodide staining-based flow cytometry (reference value: 1.71%); type: functional; in short: as §2
HepG2 [21] = assay: Cell cycle arrest in human HepG2 cells assessed as accumulation at G2/M phase at 1 uM after 24 hrs by flow cytometry (reference value: 11.29%); type: functional
NCI-H1975 = assay: Antiproliferative activity against human gefitinib-resistant NCI-H1975 cells after 48 hrs by MTT assay; type: functional, cell-based; details: NCI-H1975, 48 h
HCT-116 [22] = assay: Cell cycle arrest in human HCT116 cells assessed as accumulation at S phase at 0.5 uM after 24 hrs by flow cytometry (reference value: 25.66%); type: functional
HCT-116 [23] = assay: Induction of apoptosis in human HCT116 cells assessed as necrotic cells at 0.5 uM after 48 hrs by annexin V/propidium iodide staining-based flow cytometry (reference value: 3.49%); type: functional

- IC50 (HCT-116 [4]): 0.0084 µM
- IC50 (A549): 0.043 µM
- IC50 (MCF7 [13]): 0.1 µM
- IC50 (NCI-H1975): 0.217 µM
SMILES: CCOc1ccc(-c2nc(N)sc2-c2cc(OC)c(OC)c(OC)c2)cc1
- viability at 0.2 µM (HCT-116 [1]): 80.4%
- Activity (HCT-116 [2]): 48.79%
- Activity (HCT-116 [3]): 68.04%
- inhibition in vivo at 50 mg/kg (HCT-116 [5]): 55.1%
- Activity (HUVEC): Dose-dependent effect
- Activity (HCT-116 [6]): 9.22%
- Activity (Mus musculus): Non-toxic
- Activity (HepG2 [7]): 0.81%
- Activity (HepG2 [8]): 0.79%
- Activity (HCT-116 [9]): 3.15%
- Activity (HepG2 [10]): 6.51%
- Activity (HCT-116 [11]): 4.06%
- Activity (HepG2 [12]): 29.88%
- Activity (HepG2 [14]): 66.6%
- viability at 1 µM (HCT-116 [15]): 20.2%
- Activity (HCT-116 [16]): 7.8%
- Activity (HCT-116 [17]): 3.5%
- Activity (HepG2 [18]): 0.4%
- Ratio IC50 (MCF7 [19]): 1.9
- Activity (HCT-116 [20]): 23.4%
- Activity (HepG2 [21]): 83.67%
- Activity (HCT-116 [22]): 20.51%
- Activity (HCT-116 [23]): 4.36%
